# Screening data (PubChem BioAssay)
# Rows were chosen to be rich in hits. Some 2.6% of all compounds tested hit in one or more screens of this group.
# PvdQ acylase: P. aeruginosa PvdQ acylase inhibitors, primary screen, biochemical, fluorescence, plate reader and imaging, single point; 340,000 compounds, 0.063% hits; inhibition, % at 10 µM; purified PvdQ acylase; PvdQ acylase [Pseudomonas aeruginosa LESB58]; in the data active means inhibition above about 30%, passing the limit was not always enough;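 further: 0% = vehicle neutral wells and 100% = reference inhibitor wells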
# SR-BI DiI-HDL act: activators of SR-BI mediated DiI-HDL uptake, primary screen, ldlA[mSR-BI] CHO cells, DiI fluorescence; 3 h; 100 = double the neutral-control signal; activation, % at 12.5 µM; 320,000 compounds, 0.096% hits; AID 504775, 2011;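 active means mean replicate activation of at least 60% and every replicate at or above 60%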;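 further: 0% = median plate neutral-control signal and 100% = twice that signal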
#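 Test system: SR-BI-overexpressing, LDLR-lacking CHO cells; Medium: Ham's F12 with 0.5% BSA, HEPES 25 mM, pH 7.4; Schedule: 3 h, 37 °C; Technique: bottom-read fluorescence, 550/595 nm.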
# Xi reactivation: activators of inactive X chromosome reactivation, primary screen, imaging, XiGFP fibroblasts, GFP high-content imaging, set 2. XiGFP mouse fibroblasts, % GFP-positive cells imaging, 3 d; cells co-treated with 5-aza-dC sensitizer; scaled so ellipticine positive control = 100%. activation, % at 7.58 µM. 360,000 compounds, 0.055% hits;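 active means mean normalized replicate activation at least 10% and every replicate at or above 10%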;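 further: 0% = median of on-plate neutral control wells and 100% = ellipticine 6 µM median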
#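 System: XiGFP fibroblasts, SV40-immortalized. Medium: DMEM plus 5-aza-dC sensitizer. Doses: single point. Timing: 3 d treatment, 15 min room-temperature fixation. Control set: ellipticine 6 µM.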
# dFosB act: activators of delta FosB homodimer, primary screen, biochemical, fluorescence polarization, TAMRA-CDK5 oligo, single point; Protein FosB (Mus musculus), P13346; activation, % at 25 µM; AID 493131, 2011; 340,000 compounds, 0.99% hits; purified delta FosB; percent of positive-control signal above neutral wells;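 active means mean activation above about 17%, with every replicate also reaching it, limit read from the data, passing the limit was not always enough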
# Ecoli rRNA inh: reduced GFP signal of wild-type E. coli, primary screen, bacterial rRNA inhibitor project, GFP/RFP fluorescence, OD600, single point. E. coli WT GFP vs humanized-ribosome RFP mutants, 24 h; active compounds read low; DMSO median 0, no signal -100. 350,000 compounds, 1.6% hits. GFP signal change (wild-type ribosome), % (concentration not given with the values);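 active means significant combined selectivity score with lowered wild-type GFP, culture density cut under 30%, mutant RFP and density less affected; inactive means any of these conditions unmet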
# SR-BI HDL uptake: inhibitors of SR-BI mediated HDL lipid uptake, primary screen, ldlA[mSR-BI] cells, fluorescence, single point; Scavenger receptor class B member 1 (Mus musculus), Q61009; ldlA[mSR-BI] CHO cells, DiI-HDL uptake fluorescence, 3 h; inhibition, % at 12.5 µM; 320,000 compounds, 0.96% hits; AID 488896, 2010;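 active means mean replicate inhibition of at least 70% and a set share of replicates each scoring 70 or more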;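 further: 0% = median of neutral control wells and 100% = median of positive control wells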
# Target sequence (Q61009 whole entry, looked up): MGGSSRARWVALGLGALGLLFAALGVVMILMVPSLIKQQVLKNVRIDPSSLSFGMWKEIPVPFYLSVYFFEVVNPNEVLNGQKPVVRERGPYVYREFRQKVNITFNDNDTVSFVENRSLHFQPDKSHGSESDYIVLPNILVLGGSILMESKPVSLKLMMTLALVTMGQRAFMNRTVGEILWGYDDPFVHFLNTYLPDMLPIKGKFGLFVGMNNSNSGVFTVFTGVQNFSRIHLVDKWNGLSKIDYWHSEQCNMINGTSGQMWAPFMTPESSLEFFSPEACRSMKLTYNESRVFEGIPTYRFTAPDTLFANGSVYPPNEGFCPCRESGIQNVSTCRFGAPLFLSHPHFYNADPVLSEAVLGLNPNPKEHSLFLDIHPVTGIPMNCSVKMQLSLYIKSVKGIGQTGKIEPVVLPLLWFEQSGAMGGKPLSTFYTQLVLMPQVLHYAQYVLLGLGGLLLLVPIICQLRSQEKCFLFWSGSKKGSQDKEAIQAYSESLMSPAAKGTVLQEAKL
# Numbers without * were called inactive; . = not tested or not shown.
SMILES,PvdQ acylase,SR-BI DiI-HDL act,Xi reactivation,dFosB act,Ecoli rRNA inh,SR-BI HDL uptake
Cc1ccc(NS(=O)(=O)c2ccc3c(c2)NC(=O)CCS3)cc1C,-11,-4,0,-8,-26*,4
COCCCNC(=S)Nc1cc2oc3ccccc3c2cc1OC,5,-88,0,-10,-12,88*
CCOc1ccc(-n2c(SCC(=O)Nc3nccs3)nc3c(c2=O)SCC3)cc1,-10,3,1,-6,2,-3
COc1cc2[nH]c(=S)nc(NCc3ccccc3)c2cc1OC,-4,-19,0,-4,-16*,19
COc1ccc(O)c(/C=N/NC(=S)Nc2cccnc2)c1,-7,-30,0,-10,-28*,30
CCOc1ccccc1NC(=O)c1c(NC(=O)CCC(=O)O)sc2c1CCCCC2,4,-20,0,-5,-19,20
O=C(c1c[nH]c(C(=O)C(Cl)(Cl)Cl)c1)c1ccc(F)cc1Cl,-2,2,0,4,-35*,-2
Fc1cccc(/C=N/Nc2ccc3ccccc3n2)c1,-12,-13,0,-3,-24*,13
Cc1ccc(N/N=C/c2ccc(N3CCOCC3)cc2)cc1C,-19,1,.,-7,.,-1
COc1ccc(S(=O)(=O)/N=C2/C=CC(=O)C(C)=C2C)cc1,-13,-12,.,-9,.,12
O=c1[nH]c(CN2CCN(Cc3ccccc3)CC2)nc2scc(-c3ccccc3)c12,5,-18,0,7,-9,18
C/C(=N\NC(=S)NC1CCCCC1)c1cccs1,-24,-58,0,-15,-26*,58
COc1cc(C)nc(N2CCCC(C(=O)Nc3cccc(Cl)c3C)C2)n1 (stereo unspecified),-15,-34,.,0,.,34
O=C(NC12CC3CC(CC(C3)C1)C2)N1CCN(c2ncccn2)CC1,7,-6,0,-5,-21*,6
CN(C)CCNc1ccc(CO)c2oc3ccc(O)cc3c(=O)c12,9,-4,0,26*,-10,4
Cc1ccc(S(=O)(=O)NCc2ccc3c(c2)OCO3)cc1C,36*,4,0,0,-9,-4
Oc1ccc(/C=N/Nc2ccnc3cc(Cl)ccc23)c(O)c1O,-18,-14,0,19*,5,14
CCOc1ccc(C2c3[nH]c4ccccc4c3C[C@H]3C(=O)N(C4CC4)CC(=O)N23)cc1OC (stereo partly specified),-18,-14,0,-12,-1,14
O=C(O)c1cccc(Oc2ccc([N+](=O)[O-])cc2)c1,-6,-4,0,4,.,4
CC[n+]1ccc(/C=C/c2ccc(N(C)C)cc2)c2ccccc21,-11,-9,0,47*,-76,9
COc1cc(NC(=O)c2sc3ncn(CC(=O)N4CCC(C)CC4)c(=O)c3c2C)cc(OC)c1OC,-13,.,0,-21,-6,.
O=C1C(C2=NC(c3ccccn3)C3C(=O)N(c4ccccc4)C(=O)C23)=C(O)c2ccccc21 (stereo unspecified),-8,.,0,26*,2,.
COCC(=O)N1C[C@H](C)[C@H](OC)CN(C)C(=O)c2ccc(NC(=O)NC(C)C)cc2OC[C@H]1C,.,.,1,.,0,.
Cc1c(Cl)cccc1NC(=S)C(=C([O-])c1ccc(Cl)s1)[n+]1ccccc1,0,-25,0,-3,-11*,25
CCCCn1nc2cc(C(=O)NCc3ccc(C(F)(F)F)cc3C(F)(F)F)ccc2c1OCC,-2,-35,0,0,8,35
